In general, MIC refers to the least concentration at which growth counts as inhibited.

≈ marks a conversion by molar mass, not a printed value. Calls of active or inactive are those of the source. No cut-off for these calls is given here.

The test system of series [1] is Staphylococcus aureus. The experiment in a line: Antimicrobial activity against methicillin-resistant Staphylococcus aureus HEMSA incubated for 20 hrs by serial dilution broth microplate method. In kind it is functional. A digest of the protocol:
(§1)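 Broth microdilution MIC per CLSI in Mueller-Hinton broth against clinical isolate MRSA HEMSA 5. Bacterial suspension adjusted to OD 0.5, diluted 1:100 and added to serial two-fold dilutions of test agent. Ampicillin/sulbactam used at 2:1 ratio. Growth read after 20 h at 37 °C.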

Series [2] concerns Staphylococcus aureus. Description: Antimicrobial activity against Staphylococcus aureus ATCC 25923 incubated for 20 hrs by serial dilution broth microplate method. Format: functional. To be noted: ATCC 25923, 20 h. A digest of the protocol:
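Broth dilution per CLSI in Mueller-Hinton broth, serial two-fold dilutions; compounds alone against reference strain, inoculum from suspension at OD 0.5 diluted 1:100; read after 20 h at 37 °C. MIC taken as lowest concentration inhibiting growth.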

The target in series [3] is T1, Methicillin resistance mecR1 protein (Staphylococcus aureus) (UniProt P0A0B1).
T1 sequence (whole entry): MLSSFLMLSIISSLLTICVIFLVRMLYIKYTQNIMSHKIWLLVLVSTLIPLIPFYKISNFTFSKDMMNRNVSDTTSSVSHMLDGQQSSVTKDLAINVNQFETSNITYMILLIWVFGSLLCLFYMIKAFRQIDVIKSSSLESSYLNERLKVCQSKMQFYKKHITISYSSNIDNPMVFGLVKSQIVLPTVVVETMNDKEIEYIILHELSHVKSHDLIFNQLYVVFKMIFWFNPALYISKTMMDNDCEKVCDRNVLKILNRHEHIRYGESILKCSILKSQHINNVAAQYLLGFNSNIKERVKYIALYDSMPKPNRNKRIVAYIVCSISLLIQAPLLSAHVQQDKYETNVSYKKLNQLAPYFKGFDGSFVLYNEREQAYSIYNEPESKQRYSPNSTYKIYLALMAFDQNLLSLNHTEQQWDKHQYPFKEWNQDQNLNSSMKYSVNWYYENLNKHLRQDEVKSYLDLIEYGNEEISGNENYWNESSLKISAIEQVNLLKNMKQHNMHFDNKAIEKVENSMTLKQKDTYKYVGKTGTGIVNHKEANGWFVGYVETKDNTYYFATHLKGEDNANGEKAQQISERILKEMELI
The experiment in a line: Inhibition of MecR1 in methicillin-resistant Staphylococcus aureus HEMSA assessed as reduction in oxacillin A MIC at 0.125 mM incubated for 20 hrs by serial dilution broth microplate method. A digest of the protocol:
(§2)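 Chemosensitization in MRSA HEMSA 5 measured by CLSI broth microdilution in Mueller-Hinton broth. Serial two-fold dilutions of antibiotic (oxacillin, cloxacillin, ampicillin/sulbactam 2:1, ciprofloxacin or neomycin) combined with compound at fixed concentration not exceeding ¼ of its own MIC. Inoculum OD 0.5 diluted 1:100. Read after 20 h at 37 °C. Result given as fold reduction of antibiotic MIC.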

The subject of series [4] is Staphylococcus aureus. The experiment in a line: Potentiation of oxacillin-induced antibacterial activity against Staphylococcus aureus ATCC 25923 assessed as reduction in oxacillin MIC at 0.0625 mM incubated for 20 hrs by serial dilution broth microplate method. Format: functional.
Series [5] concerns the target T1, Methicillin resistance mecR1 protein (Staphylococcus aureus). The experiment in a line: Inhibition of MecR1 in methicillin-resistant Staphylococcus aureus HEMSA assessed as reduction in cloxacillin MIC at 0.125 mM incubated for 20 hrs by serial dilution broth microplate method. A digest of the protocol:
as §2

Series [6] shares this target. Description: Inhibition of MecR1 in methicillin-resistant Staphylococcus aureus HEMSA assessed as reduction in ampicillin and sulbactam MIC at 0.125 mM incubated for 20 hrs by serial dilution broth microplate method. Summed up: as §2
Series [7] concerns Staphylococcus aureus. The experiment in a line: Potentiation of […] antibacterial activity against Staphylococcus aureus ATCC 25923 assessed as reduction in cloxacillin MIC incubated for 20 hrs by serial dilution broth microplate method. Format: functional, organism-based.
In series [8] the test system is Staphylococcus aureus. Description: Potentiation of […] antibacterial activity against Staphylococcus aureus ATCC 25923 assessed as reduction in ampicillin and sulbactam MIC MIC incubated for 20 hrs by serial dilution broth microplate method. In kind it is functional, organism-based.
Series [9] has as its target T1, Methicillin resistance mecR1 protein (Staphylococcus aureus). The experiment in a line: Inhibition of MecR1 in methicillin-resistant Staphylococcus aureus HEMSA assessed as reduction in ciprofloxacin MIC at 0.125 mM incubated for 20 hrs by serial dilution broth microplate method. Summed up:
as §2

For series [10] the target is unchanged. Description: Inhibition of MecR1 in methicillin-resistant Staphylococcus aureus HEMSA assessed as reduction in neomycin MIC at 0.125 mM incubated for 20 hrs by serial dilution broth microplate method. Summed up: as §2
Series [11] deals with Staphylococcus aureus. Description: Potentiation of ciprofloxacin -induced antibacterial activity against Staphylococcus aureus ATCC 25923 assessed as reduction in […] MIC incubated for 20 hrs by serial dilution broth microplate method. In kind it is functional, organism-based.
Series [12] relates to Staphylococcus aureus. The experiment in a line: Potentiation of neomycin-induced antibacterial activity against Staphylococcus aureus ATCC 25923 assessed as reduction in […] MIC incubated for 20 hrs by serial dilution broth microplate method. Format: functional, organism-based.
Series [13] has as its system Staphylococcus aureus. The experiment in a line: Resistance index, ratio of MIC for methicillin-resistant Staphylococcus aureus HEMSA to MIC for Staphylococcus aureus ATCC 25923. In kind it is functional.
Series [14] is described as follows: Toxicity against HEK293 cells assessed as cell viability at 0.125 mM incubated for 48 hrs by EZ4U colorimetric assay. In kind it is cell-based. To be noted: human, read-out: Activity. A digest of the protocol:
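HEK-293 cells in DMEM with 10% FBS, penicillin/streptomycin, 37 °C, 5% CO2; seeded 1.5×10^4 cells/well, 24 h to 60% confluence; compound 0.01–250 µM for 48 h; EZ4U tetrazolium reagent 5 h, absorbance at 492 nm; doxorubicin positive control (0.005–100 µM); four repetitions.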

In series [15] the test system is Staphylococcus aureus. Description: Potentiation of oxacillin-induced antibacterial activity against Staphylococcus aureus ATCC 25923 assessed as reduction in oxacillin MIC at 0.125 mM incubated for 20 hrs by serial dilution broth microplate method. In kind it is functional.
Series [16] deals with T1, Methicillin resistance mecR1 protein (Staphylococcus aureus). Description: Inhibition of MecR1 in methicillin-resistant Staphylococcus aureus HEMSA assessed as reduction in neomycin MIC at 0.125 mM incubated for 20 hrs by serial dilution broth microplate method.
Series [17] has as its system Staphylococcus aureus. Description: Antimicrobial activity against methicillin-resistant Staphylococcus aureus HEMSA incubated for 20 hrs in presence of sulbactam by serial dilution broth microplate method. Format: functional. Summed up:
as §1

In series [18] the test system is Staphylococcus aureus. Description: Antimicrobial activity against Staphylococcus aureus ATCC 25923 incubated for 20 hrs in presence of sulbactam by serial dilution broth microplate method. Format: functional. To be noted: ATCC 25923, 20 h.
Series [19] deals with T1, Methicillin resistance mecR1 protein (Staphylococcus aureus). The experiment in a line: Inhibition of MecR1 in methicillin-resistant Staphylococcus aureus HEMSA assessed as reduction in oxacillin A MIC at 0.0078 mM incubated for 20 hrs by serial dilution broth microplate method. A digest of the protocol: as §2
In series [20] the test system is Staphylococcus aureus. The experiment in a line: Potentiation of oxacillin-induced antibacterial activity against Staphylococcus aureus ATCC 25923 assessed as reduction in oxacillin MIC at 0.0039 mM incubated for 20 hrs by serial dilution broth microplate method. In kind it is functional.
The target in series [21] is T1, Methicillin resistance mecR1 protein (Staphylococcus aureus). The experiment in a line: Inhibition of MecR1 in methicillin-resistant Staphylococcus aureus HEMSA assessed as reduction in cloxacillin MIC at 0.0078 mM incubated for 20 hrs by serial dilution broth microplate method. Summed up:
as §2

Series [22] shares this target. The experiment in a line: Inhibition of MecR1 in methicillin-resistant Staphylococcus aureus HEMSA assessed as reduction in ampicillin and sulbactam MIC at 0.0078 mM incubated for 20 hrs by serial dilution broth microplate method. Summed up:
as §2

Series [23] shares this target. The experiment in a line: Inhibition of MecR1 in methicillin-resistant Staphylococcus aureus HEMSA assessed as reduction in ciprofloxacin MIC at 0.0078 mM incubated for 20 hrs by serial dilution broth microplate method. Summed up: as §2
Series [24] shares this target. Description: Inhibition of MecR1 in methicillin-resistant Staphylococcus aureus HEMSA assessed as reduction in neomycin MIC at 0.0078 mM incubated for 20 hrs by serial dilution broth microplate method. Summed up:
as §2

Regarding `O=C1NC(N2CCNCC2)=N/C1=C\c1ccc2ccccc2c1`, the MIC came to 500 µM (≈ 153 µg/mL) in series [1] and 250 µM (≈ 76.6 µg/mL) in series [2]. Besides, the fold change (FC) amounted to 128 in series [3]; 2 in series [4]; 256 in series [5]; 4 in series [6]; 4 in series [9]. In addition, the result in [7], in series [8], in [11] and in series [12] was inactive. Further, the inhibition result in series [10] was “inactive”. Further, in series [13], the Ratio is 2.
As for `O=C1NC(N2CCNCC2)=N/C1=C\c1c2ccccc2cc2ccccc12`, the MIC in [1] and in series [2] was 500 µM (≈ 178 µg/mL) throughout. For the same molecule, in series [14], the viability at 48 h, 125 µM came to 91%. Also, the fold change (FC) in series [3] stood at 64; in series [15], 2; in series [5], 8. The inhibition result in series [6], in series [9] and in [16] was “inactive” throughout. Moreover, the result in [7], in [8], in series [11] and in [12] was inactive. Besides, the Ratio in series [13] was 1.
`CC1(C)S[C@@H]2[C@H](NC(=O)[C@H](N)c3ccccc3)C(=O)N2[C@H]1C(=O)O` [AMPICILLIN]: the Ratio in series [13] was 370. Also, the MIC in series [17] worked out at 200 µM; in series [18], 0.54 µM.
For the molecule `O=C1NC(N2CCNCC2)=N/C1=C\c1ccc2c(c1)Cc1ccccc1-2`, the MIC came out at 31.3 µM (≈ 10.8 µg/mL) in series [1] and 15.6 µM (≈ 5.37 µg/mL) in series [2]. The inhibition entry in series [19], in series [22], in series [23] and in series [24] was “inactive” in each case. The results for the “fold change (FC)” value in [20] and in series [21] were 2 and 8, respectively. Also, the result in [7], in series [8], in series [11] and in series [12] was inactive. In addition, the Ratio in series [13] was 2.

Source of the values: ChEMBL document CHEMBL3616416, “Imidazolidine-4-one derivatives in the search for novel chemosensitizers of Staphylococcus aureus MRSA: synthesis, biological evaluation and molecular modeling studies” (Eur J Med Chem, 2015).
